According to ChEMBL document CHEMBL3120162, “Sesquiterpenes from Neurolaena lobata and their antiproliferative and anti-inflammatory activities” (J Nat Prod, 2014):
Activity calls are given as the source filed them. The calls are words filed in the database; no cut-off is given here.

Experiments:
HUVEC [1] = test: Inhibition of TNF-alpha-induced IL-8 secretion in HUVEC expressing TERT at 30 uM treated for 15 mins prior to LPS challenge measured after 6 hrs by ELISA; format: functional, cell-based; details: Homo sapiens
Method in brief: (§1)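 Immortalized HUVEC (hTERT) were grown in medium 199 with 20% FBS, glutamine and ECGS/heparin. Compounds were added in medium with 5% FBS (final 30 μM) 15 min before a stimulus: TNF-α 30 ng/mL or LPS 100 ng/mL final. Media were collected after 6 h and IL-8 protein was measured by ELISA with TMB substrate. Sextuplicates, BAY positive control, ANOVA.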

HUVEC [2] = test: Inhibition of LPS-induced IL-8 secretion in HUVEC expressing TERT at 30 uM treated for 15 mins prior to LPS challenge measured after 6 hrs by ELISA; format: functional, cell-based; details: Homo sapiens; method in brief: as §1
MCF7 = test: Antiproliferative activity against human MCF7 cells assessed as inhibition of cell proliferation after 72 hrs by MTT assay; format: functional, cell-based; details: MCF7, 72 h
Method in brief: (§2)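 Cells seeded at 5000/well and allowed to attach overnight, then given fresh medium with test agents (from 10 mM DMSO stocks; at most 0.3% DMSO in medium) for 72 h. 5 mg/mL MTT solution was added for 4 h, and formazan was dissolved in DMSO and read at 545 nm. Untreated cells served as negative control and cisplatin as reference. Two plates, ≥5 parallel wells each. IC50 from sigmoidal dose-response fits.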

A2780 = test: Antiproliferative activity against human A2780 cells assessed as inhibition of cell proliferation after 72 hrs by MTT assay; format: functional, cell-based; details: A2780, 72 h; method in brief: as §2
A-431 = test: Antiproliferative activity against human A431 cells assessed as inhibition of cell proliferation after 72 hrs by MTT assay; format: functional, cell-based; details: A-431, 72 h; method in brief: as §2
HeLa = test: Antiproliferative activity against human HeLa cells assessed as inhibition of cell proliferation after 72 hrs by MTT assay; format: functional, cell-based; method in brief: as §2
HUVEC [3] = test: Inhibition of TNF-alpha-induced IL-8 secretion in HUVEC expressing TERT treated for 15 mins prior to LPS challenge measured after 6 hrs by ELISA; format: functional, Homo sapiens; method in brief: as §1
HUVEC [4] = test: Inhibition of LPS-induced IL-8 secretion in HUVEC expressing TERT treated for 15 mins prior to LPS challenge measured after 6 hrs by ELISA; format: functional, Homo sapiens; method in brief: as §1

IC50 (MCF7) | IC50 (A2780) | IC50 (A-431) | IC50 (HeLa) | Structure (SMILES) | inhibition (HUVEC [1]) | inhibition (HUVEC [2]) | inhibition (INH) (HUVEC [3]) | inhibition (INH) (HUVEC [4])
> 10 µM | 5.4 µM | 6.8 µM | > 10 µM | C=C1C(=O)O[C@@H]2C[C@@]3(C)O[C@H](O[C@H]3CC(=O)C(C)=O)[C@@H](OC(=O)CC(C)C)[C@@H]12 (relative stereo) | inactive | Active | – | –
> 10 µM | 9.8 µM | > 10 µM | > 10 µM | C=C1C(=O)O[C@@H]2C[C@]3(C)O[C@@H](O[C@@H]3CC(=O)C(C)=O)[C@@H](OC(=O)CC(C)C)[C@@H]12 (relative stereo) | inactive | Active | – | –
> 10 µM | > 10 µM | > 10 µM | > 10 µM | C=C1C(=O)O[C@@H]2[C@@H](O)[C@@H](C)C3=CC(=O)[C@](C)(O3)[C@H](O)[C@@H](OC(=O)CC(C)C)[C@@H]12 (relative stereo) | inactive | Active | – | –

Second part, the molecule before the results:

Structure (SMILES) | IC50 (MCF7) | IC50 (A2780) | IC50 (A-431) | IC50 (HeLa) | inhibition (HUVEC [1]) | inhibition (HUVEC [2]) | inhibition (INH) (HUVEC [3]) | inhibition (INH) (HUVEC [4])
C=C1C(=O)O[C@@H]2/C=C(\C)[C@H](O)C[C@H]3O[C@]3(C)C[C@@H](OC(=O)CC(C)C)[C@@H]12 (relative stereo) | 7.2 µM | 4.7 µM | 7.2 µM | > 10 µM | inactive | Active | – | –
C=C1C(=O)O[C@@H]2[C@@H]1[C@H](OC(=O)CC(C)C)C[C@@]1(C)[C@H](O)C[C@H](OC(C)=O)C(=C)[C@H]21 (relative stereo) | > 10 µM | 7.2 µM | 5.3 µM | > 10 µM | inactive | Active | – | –
Cc1ccc(S(=O)(=O)/C=C/C#N)cc1 | – | – | – | – | – | – | 23.7% | 12.7%
